From ChEMBL document CHEMBL1146277, “The discovery of 6-[2-(5-chloro-2-{[(2,4-difluorophenyl)methyl]oxy}phenyl)-1-cyclopenten-1-yl]-2-pyridinecarboxylic acid, GW848687X, a potent and selective prostaglandin EP1 receptor antagonist for the treatment of inflammatory pain” (Bioorg Med Chem Lett, 2007) come the findings set out here.

In series [1] the target is T1, Prostaglandin E2 receptor EP1 subtype (Homo sapiens, UniProt P34995).
T1 sequence (P34995 whole entry): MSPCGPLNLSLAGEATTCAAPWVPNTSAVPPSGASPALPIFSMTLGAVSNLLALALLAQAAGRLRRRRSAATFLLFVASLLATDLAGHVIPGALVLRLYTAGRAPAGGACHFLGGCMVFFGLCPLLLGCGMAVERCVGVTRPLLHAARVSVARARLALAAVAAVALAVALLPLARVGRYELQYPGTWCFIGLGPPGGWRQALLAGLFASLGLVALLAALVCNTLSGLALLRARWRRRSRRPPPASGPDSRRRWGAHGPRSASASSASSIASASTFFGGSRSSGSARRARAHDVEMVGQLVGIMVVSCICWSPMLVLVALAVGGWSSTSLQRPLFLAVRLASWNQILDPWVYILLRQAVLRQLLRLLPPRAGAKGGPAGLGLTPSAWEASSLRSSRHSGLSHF
The experiment in a line: Inhibition of human EP1 receptor.

Series [2] addresses T2, Prostaglandin E2 receptor EP3 subtype (Homo sapiens, UniProt P43115).
T2 sequence (P43115 whole entry): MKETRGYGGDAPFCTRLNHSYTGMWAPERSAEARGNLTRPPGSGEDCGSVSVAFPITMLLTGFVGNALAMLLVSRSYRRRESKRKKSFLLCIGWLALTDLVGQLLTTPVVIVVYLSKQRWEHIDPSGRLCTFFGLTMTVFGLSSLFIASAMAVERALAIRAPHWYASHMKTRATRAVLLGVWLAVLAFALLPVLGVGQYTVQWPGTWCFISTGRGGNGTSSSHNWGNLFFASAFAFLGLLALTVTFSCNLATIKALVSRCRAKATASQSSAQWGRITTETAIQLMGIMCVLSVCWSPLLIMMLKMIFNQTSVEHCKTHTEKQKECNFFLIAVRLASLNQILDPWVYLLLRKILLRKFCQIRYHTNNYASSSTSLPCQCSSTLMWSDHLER
As to the kind of experiment: Inhibition of human EP3 receptor.

Series [3] can be described thus: Blood clearance in rat at 1 mg/kg, iv. It is filed as ADME, organism-based. More on the design: dose 1 mg/kg, route intravenous. To be noted: whole blood.
The nature of series [4]: Volume of distribution in rat at 1 mg/kg, iv. The format is ADME, organism-based. Also on record: dose 1 mg/kg, route intravenous. To be noted: in vivo, read-out: Vdss.
The nature of series [5]: Half life in rat at 1 mg/kg, iv. The format is ADME, organism-based. Also on record: dose 1 mg/kg, route intravenous. Conditions: in vivo.
Series [6] can be described thus: Intrinsic clearance in rat liver microsomes. The format is ADME, Microsome. The method in brief:
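Rate of metabolism measured as intrinsic clearance (ml/min/g) in a rat microsomal assay.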

A further series deals with Cytochrome P450 2C9 (Homo sapiens, UniProt P11712). As to the kind of experiment: Inhibition of human CYP2C9. The format is ADME. Put shortly:
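Inhibition measured in a human recombinant CYP2C9 isozyme assay; IC₅₀ reported in µM.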

Series [7] can be described thus: Lipophilicity, log D of the compound. The format is physicochemical. To be noted: octanol/water.
Series [8] in a line: Blood clearance in rat. The format is ADME, organism-based. To be noted: whole blood.
The nature of series [9]: Half life in rat. The format is ADME, organism-based. To be noted: in vivo.
Series [10] relates to Rattus norvegicus. The experiment in a line: Reversal of hypersensitivity in po dosed FCA rat model of acute inflammatory pain. It is filed as functional. Put shortly: (§1)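 Freund's complete adjuvant injected into one hind paw; 24 h later, with hypersensitivity established, rats received a single oral dose of test compound in 1% methylcellulose. Hypersensitivity was read by weight bearing as percent inhibition (reversal) for each dose. Tested either as a single 5 mg/kg po dose or as a 3-point dose response, with ED₅₀ calculated as the dose giving 50% reversal.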

For series [11], the target named is T1, Prostaglandin E2 receptor EP1 subtype. As to the kind of experiment: Antagonist activity at human EP1 receptor. The format is functional. To be noted: read-out: pA2 (converted).
Series [12] can be described thus: Oral bioavailability in rat. It is filed as ADME, organism-based. To be noted: in vivo.
The nature of series [13]: Oral bioavailability in dog. The format is ADME, organism-based, Canis lupus familiaris. To be noted: in vivo.
Series [14] is described as follows: Half life in dog. It is filed as ADME, organism-based, Canis lupus familiaris. Conditions: in vivo.
The test system of series [15] is Rattus norvegicus. The experiment in a line: Reversal of antihyperalgesic effect in chronic rat model of joint pain at 30 mg/kg bid for 5 days.
Series [16] relates to Rattus norvegicus. The experiment in a line: Reversal of hypersensitivity in FCA rat model of acute inflammatory pain at 5 mg/kg, po. It is filed as functional. The method in brief: as §1

The source made the active and inactive calls. The calls are words filed in the database; no cut-off is given here.

Chain of Cytochrome P450 2C9 (P11712 whole entry): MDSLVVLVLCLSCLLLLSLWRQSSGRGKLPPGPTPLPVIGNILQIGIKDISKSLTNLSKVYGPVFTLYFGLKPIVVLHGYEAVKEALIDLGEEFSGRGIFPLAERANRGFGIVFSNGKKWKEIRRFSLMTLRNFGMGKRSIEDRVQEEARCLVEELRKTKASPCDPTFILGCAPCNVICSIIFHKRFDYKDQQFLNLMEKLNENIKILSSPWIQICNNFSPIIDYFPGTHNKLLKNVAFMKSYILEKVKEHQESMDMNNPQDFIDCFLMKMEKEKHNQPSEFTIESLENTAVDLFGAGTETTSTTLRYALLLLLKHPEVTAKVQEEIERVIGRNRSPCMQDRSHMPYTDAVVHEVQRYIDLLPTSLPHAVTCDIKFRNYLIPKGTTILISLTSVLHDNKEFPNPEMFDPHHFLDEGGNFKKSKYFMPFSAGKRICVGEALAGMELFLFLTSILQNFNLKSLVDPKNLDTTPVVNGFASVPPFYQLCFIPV

On to `O=C(O)c1cccc(C2=C(c3cc(Br)ccc3OCc3ccccc3)CCC2)c1`, for which the IC50 in [1] is 12.6 nM; in series [2], greater than 3160 nM. Further, the clearance in series [3] stood at 52 mL/min/kg. The Vd in series [4] was 1 L/kg. The same molecule gave a half-life in series [5] of 0.3 h.

Consider `O=C(O)c1cccc(C2=C(c3cc(Cl)ccc3OCc3ccc(F)cc3F)CCC2)n1`, for which the IC50 was 2.51 nM in series [1] and 14000 nM at Cytochrome P450 2C9. Also, the CLint scaled in [6] worked out at 2.9 mL/min/g. In addition, the logD in [7] was 2.6. Also, the clearance in series [8] came out at 7 mL/min/kg. Moreover, the half-life in series [9] is 2.2 h; in series [14] it was 2 h. The ED50 in the series on Rattus norvegicus [10] worked out at 1.3 mg/kg. In series [11], the Kb is 0.794 nM. Moreover, the bioavailability is 54% in [12] and 53% in [13]. The result in the series on Rattus norvegicus [15] was Active.

As for `COc1ccc(COc2ccc(Br)cc2C2=C(c3cccc(C(=O)O)c3)CCC2)cc1`, the figures for the 50% inhibitory concentration (IC50) in series [1] and in series [2] were 39.8 nM and greater than 3160 nM, respectively.

Turning to `O=C(O)c1cccc(C2=C(c3cc(Br)ccc3OCc3ccc(Cl)cc3)CCC2)c1`, the results for the IC50 in series [1] and in series [2] were 12.6 nM and greater than 3160 nM, respectively. The clearance in [3] amounted to 33 mL/min/kg. For the same molecule, the Vd in series [4] stood at 0.4 L/kg.

Turning to `O=C(O)c1cccc(C2=C(c3cc(Br)ccc3OCc3ccc(Cl)c(Cl)c3)CCC2)c1`, the half-inhibitory concentration (IC50) in series [1] is 100 nM; in series [2] it was greater than 3160 nM.

For `O=C(O)c1cncc(C2=C(c3cc(C(F)(F)F)ccc3OCc3ccccc3)CCC2)c1`, the IC50 is 10 nM in series [1] and 14000 nM against Cytochrome P450 2C9. In series [6], the CLint scaled is 2.2 mL/min/g. This molecule also displayed a logD in [7] of 2.7. The molecule further yielded a clearance in [8] of 22 mL/min/kg. The molecule also gave a half-life in series [9] of 4.1 h. For the same molecule, the ED50 in the series on Rattus norvegicus [10] worked out at 1.3 mg/kg.

In the case of `O=C(O)c1ccnc(C2=C(c3cc(Br)ccc3OCc3ccc(F)cc3)CCC2)c1`, the IC50 in [1] was 3.16 nM; against Cytochrome P450 2C9, 5000 nM. For the same molecule, the intrinsic clearance (CLint scaled) in [6] stood at 20 mL/min/g. Further, the pH-dependent lipophilicity (logD) in series [7] worked out at 2.7.

In the case of `CSc1ccc(OCc2ccc(F)cc2)c(C2=C(c3cccc(C(=O)O)c3)CCC2)c1`, the IC50 in series [1] is 31.6 nM; in [2], greater than 3160 nM.

Take `O=C(O)c1cccc(C2=C(c3cc(Br)ccc3OCc3ccc(F)cc3F)CCC2)c1`: the figures for the half-inhibitory concentration (IC50) in series [1] and in series [2] were 5.01 nM and greater than 3160 nM, respectively. This molecule also registered a clearance in [3] of 35 mL/min/kg. In [4], the Vd was 0.6 L/kg. Moreover, in series [5], the half-life was 0.2 h.

`O=C(O)c1ccnc(C2=C(c3cc(Cl)ccc3OCc3ccccc3)CCC2)n1` gave an IC50 in series [1] of 158 nM. The pH-dependent lipophilicity (logD) in [7] is 0.8.

For `O=C(O)c1cccc(C2=C(c3ccccc3OCc3ccc(Cl)c(Cl)c3)CCC2)c1`, the values for the half-maximal inhibitory concentration (IC50) in [1] and in [2] were 398 nM and greater than 3160 nM, respectively.

Consider `N#Cc1ccc(OCc2ccc(F)cc2F)c(C2=C(c3cccc(C(=O)O)c3)CCC2)c1`, for which the concentration for half-maximal inhibition (IC50) in [1] is 39.8 nM; in series [2] it was greater than 3160 nM.

Take `COc1ccc(COc2ccccc2C2=C(c3cccc(C(=O)O)c3)CCC2)cc1`: the figures for the IC50 in series [1] and in series [2] were 100 nM and greater than 3160 nM, respectively.

Regarding `CS(=O)(=O)c1ccc(OCc2ccc(F)cc2)c(C2=C(c3cccc(C(=O)O)c3)CCC2)c1`, the 50% inhibitory concentration (IC50) is 79.4 nM in [1] and greater than 3160 nM in [2].

For the molecule `CS(=O)(=O)c1ccc(OCc2ccccc2)c(C2=C(c3cccc(C(=O)O)c3)CCC2)c1`, the IC50 in series [1] is 79.4 nM; in [2] it was greater than 3160 nM.

On to `CSc1ccc(OCc2ccc(F)cc2F)c(C2=C(c3cccc(C(=O)O)c3)CCC2)c1`, for which the IC50 in [1] was 15.8 nM; in series [2] it was greater than 3160 nM.

Consider `O=C(O)c1cccc(C2=C(c3cc(Cl)ccc3OCc3ccccc3)CCC2)c1`, for which the IC50 was 5.01 nM in series [1] and greater than 3160 nM in series [2].

For `O=C(O)c1cccc(C2=C(c3ccccc3OCc3ccc(Cl)cc3F)CCC2)c1`, the half-inhibitory concentration (IC50) in series [1] was 50.1 nM; in [2], greater than 3160 nM.

As for `N#Cc1ccc(OCc2ccc(F)cc2)c(C2=C(c3cccc(C(=O)O)c3)CCC2)c1`, the results for the 50% inhibitory concentration (IC50) in series [1] and in series [2] were 398 nM and greater than 3160 nM, respectively.

Turning to `O=C(O)c1cc(C2=C(c3cc(Cl)ccc3OCc3ccccc3)CCC2)ncn1`, in series [1], half-maximal inhibition (IC50) required 200 nM. The molecule also gave a logD in series [7] of 1.2.

Molecule `O=C(O)c1cc(C2=C(c3cc(C(F)(F)F)ccc3OCc3ccccc3)CCC2)ccn1` had a half-inhibitory concentration (IC50) in series [1] of 39.8 nM.

Regarding `O=C(O)c1cccc(C2=C(c3cc(Br)ccc3OCc3ccc(Cl)cc3F)CCC2)c1`, the IC50 is 2.51 nM in series [1] and greater than 3160 nM in [2].

Take `CS(=O)(=O)c1ccc(OCc2ccc(F)cc2F)c(C2=C(c3cccc(C(=O)O)c3)CCC2)c1`: the IC50 is 15.8 nM in series [1] and greater than 3160 nM in [2].

In series [1], `O=C(O)c1cc(C2=C(c3cc(Cl)ccc3OCc3ccccc3)CCC2)cnn1` gave a concentration for half-maximal inhibition (IC50) of 39.8 nM.

For the molecule `O=C(O)c1cncc(C2=C(c3cc(Cl)ccc3OCc3ccc(F)cc3F)CCC2)n1`, the IC50 was 2 nM in series [1] and 12000 nM against Cytochrome P450 2C9. Also, in series [6], the CLint scaled came out at 2.6 mL/min/g. The log distribution coefficient (logD) in series [7] came to 1.6. In addition, in the series on Rattus norvegicus [16], the Activity came out at 52%.

In the case of `N#Cc1ccc(OCc2ccc(Cl)cc2)c(C2=C(c3cccc(C(=O)O)c3)CCC2)c1`, the IC50 in series [1] is 200 nM; in [2], greater than 3160 nM.

In the case of `O=C(O)c1cccc(C2=C(c3cc(Br)ccc3OCc3ccc(F)cc3)CCC2)c1`, the IC50 in series [1] is 20 nM; in series [2], greater than 3160 nM. The molecule further had a clearance in series [3] of 46 mL/min/kg. In series [4], the Vd is 0.7 L/kg. Moreover, the half-life in series [5] is 0.2 h.

Take `N#Cc1ccc(OCc2ccccc2)c(C2=C(c3cccc(C(=O)O)c3)CCC2)c1`: the concentration for half-maximal inhibition (IC50) in [1] is 100 nM; in series [2], greater than 3160 nM.

Take `O=C(O)c1cccc(C2=C(c3ccccc3OCc3ccccc3)CCC2)c1`: the IC50 in series [1] was 6.31 nM; in series [2] it was greater than 3160 nM.

Take `O=C(O)c1cnnc(C2=C(c3cc(Cl)ccc3OCc3ccc(F)cc3F)CCC2)c1`: the half-maximal inhibitory concentration (IC50) was 6.31 nM in series [1] and 5400 nM at Cytochrome P450 2C9. In addition, in [6], the intrinsic metabolic clearance (CLint scaled) stood at 14 mL/min/g. Moreover, in [7], the log distribution coefficient (logD) is 1.2.

For `O=C(O)c1cccc(C2=C(c3ccccc3OCc3ccc(F)cc3F)CCC2)c1`, the IC50 in [1] was 25.1 nM; in series [2] it was greater than 3160 nM.

As for `Cc1ncc(C2=C(c3cc(Cl)ccc3OCc3ccc(F)cc3)CCC2)cc1C(=O)O`, the 50% inhibitory concentration (IC50) in series [1] was 1.58 nM; against Cytochrome P450 2C9, 9000 nM. In [6], this molecule yielded a CLint scaled of 3.8 mL/min/g. The same molecule displayed a logD in series [7] of 2.7. The Activity with Rattus norvegicus [16] is given as less than 30%.

On to `CSc1ccc(OCc2ccccc2)c(C2=C(c3cccc(C(=O)O)c3)CCC2)c1`, for which the IC50 was 63.1 nM in series [1] and greater than 3160 nM in series [2].
